Measurements taken from the array DNA melting data of Ke et al. (doi:10.1101/2024.01.08.574731).

Assays:
[1] = folding enthalpy; higher = less favourable; fluorescence melt of hairpins on a sequencing array, two-state fit; conditions: sodium 0.088 M
Method in brief: (§1)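 Melting temperature and folding enthalpy were obtained by bootstrapped two-state fitting. Fits used Cy3 fluorescence of library hairpins with annealed Cy3 and quencher oligos on a sequenced MiSeq flow cell, imaged in 50 mM Na-HEPES pH 8.0, 25 mM NaCl in 2.5 °C steps up to 60 °C and normalised to pre-quench Cy3 and control constructs. Four replicates were combined by inverse-variance weighting, and fitted temperatures were raised by 9.35 °C to match UV melts.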

[2] = melting temperature; fluorescence melt of hairpins on a sequencing array, two-state fit, raised by 9.35 °C to match UV melts; conditions: sodium 0.088 M
Method in brief: as §1

Sequence | folding enthalpy [1] [kcal/mol] | Tm [2] [°C]
GGATTTGCGAAAGCATCC (((..(((....)))))) | -16.4 | 38.9
GGCAAAGGAAACTCTGCC ((((.((....)).)))) | -32.1 | 36.2
GGCAACCGAAAGGTGCC (((.(((....)))))) | -33.6 | 66.4
GGCAACGAAAGTTAGCC ((((((....))).))) | -37.5 | 53.9
GGCAACGAAAGTTCAGCC ((((((....)))..))) | -24.4 | 41.1
GGCAACGAAAGTTCCGCC ((((((....)))..))) | -21.4 | 48.4
GGCAACGAAAGTTTCGCC ((((((....)))..))) | -19 | 41.8
GGCAACGAAAGTTTGCC ((((((....))).))) | -45.8 | 56.4
GGCAACGGAAACGCTGCC ((((.((....)).)))) | -41.8 | 53.6
GGCAACGGAAACGTCACC ((..(((....)))..)) | -13.9 | 26
GGCAACGGAAACGTTACC ((.((((....)))).)) | -29.8 | 45.1
GGCAATCGAAAGATGGCC (((.(((....))).))) | -41.9 | 57.8
GGCAATGGAAACATTGCC (((((((....))))))) | -42.1 | 67
GGCAATGGAAACGTTGCC (((((.(....).))))) | -56.8 | 54.5
GGCAATGGAAACGTTGTC (.(((.(....).))).) | -25.9 | 35.8
GGCACAGAAATGTGCC ((((((....)))))) | -35.9 | 66.5
GGCACAGGAAACCATGCC ((((..(....)..)))) | -16.3 | 36.1
GGCACAGGAAACTACGCC (((..((....))..))) | -29.9 | 39.8
GGCACCCGAAAGGGCGCC (((.(((....))).))) | -31.7 | 69

Sequence | folding enthalpy [1] [kcal/mol] | Tm [2] [°C]
GGCACCGAAAGGTGAGCC ((((((....)))..))) | -13.3 | 52.6
GGCACCGAAAGGTTGGCC ((((((....)))..))) | -28.1 | 53.3
GGCACCGCGAAAGCGGCC (((..(((....)))))) | -8.53 | 40
GGCACCGGAAACAGTGCC (((((.(....).))))) | -30.9 | 53.9
GGCACCGGAAACGGTGTC (.(((((....))))).) | -24.8 | 59.9
GGCACGGGAAACCACGCC (((..((....))..))) | -28.8 | 46.2
GGCACGGGAAACCGCGCC (((.(((....))).))) | -44.1 | 63.5
GGCACGGGAAACTGTGCC (((((.(....).))))) | -41.4 | 62.2
GGCACTTCGAAAGAAGCC (((..(((....)))))) | -9.16 | 32.2
GGCAGACGAAAGTCAGCC (((.(((....))).))) | -32.8 | 64.4
GGCAGACGAAAGTCCGCC (((.(((....))).))) | -39.2 | 60.2
GGCAGAGGAAACTCCGCC (((.(((....))).))) | -28.1 | 47.5
GGCAGAGGAAACTCTGCC (((((((....))))))) | -40.2 | 67.6
GGCAGCGAAAGCTCAGCC ((((((....)))..))) | -18.4 | 51
GGCAGCGAAAGCTCGCC ((((((....))).))) | -22.5 | 61.4
GGCAGCGAAAGCTCTGCC ((((((....)))..))) | -24.5 | 52.4
GGCAGCGAAAGCTGAGCC ((((((....)))..))) | -14.1 | 51.9
GGCAGCGAAAGCTTTGCC ((((((....)))..))) | -18.1 | 51.6
